Measured values collected from several papers.
Lines come from different studies, so protocols differ.
Target: Ankyrin repeat and protein kinase domain-containing protein 1 (ANKK1, Homo sapiens, UniProt Q8NFD2)
One construct used (Q8NFD2 1-765): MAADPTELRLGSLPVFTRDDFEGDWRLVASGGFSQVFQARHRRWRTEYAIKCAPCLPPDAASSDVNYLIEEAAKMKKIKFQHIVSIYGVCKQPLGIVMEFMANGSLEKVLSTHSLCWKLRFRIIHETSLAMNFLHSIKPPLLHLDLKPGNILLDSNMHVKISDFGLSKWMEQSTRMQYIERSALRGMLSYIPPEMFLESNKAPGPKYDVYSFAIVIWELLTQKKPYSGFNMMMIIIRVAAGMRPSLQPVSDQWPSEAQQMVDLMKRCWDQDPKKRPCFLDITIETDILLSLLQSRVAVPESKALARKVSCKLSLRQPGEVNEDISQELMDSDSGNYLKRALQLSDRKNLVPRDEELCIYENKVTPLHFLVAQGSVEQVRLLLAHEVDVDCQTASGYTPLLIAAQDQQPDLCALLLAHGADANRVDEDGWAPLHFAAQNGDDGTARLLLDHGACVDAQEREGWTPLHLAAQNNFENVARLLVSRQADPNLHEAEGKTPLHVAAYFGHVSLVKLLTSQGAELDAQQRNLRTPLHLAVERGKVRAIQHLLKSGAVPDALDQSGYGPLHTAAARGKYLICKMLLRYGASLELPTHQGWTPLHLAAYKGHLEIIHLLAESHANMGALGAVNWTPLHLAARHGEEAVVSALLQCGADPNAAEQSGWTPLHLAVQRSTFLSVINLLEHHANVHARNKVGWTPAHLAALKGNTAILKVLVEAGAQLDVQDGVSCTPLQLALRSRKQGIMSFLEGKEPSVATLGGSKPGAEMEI

SMILES | read-out | technique | tested at | remaining binding
O=C(NCCCC1CCCCC1)c1ccc(CNC(=O)c2cnn(-c3ccccc3)c2C(F)(F)F)cc1 | cell-free assay | competition with immobilised ligand | 0.1 µM | 100%
COc1cnc(Nc2cccc(S(N)(=O)=O)c2)nc1N1CCN(c2ccccc2)C(=O)C1 | binding | competition with immobilised ligand | 1 µM | 82%
c1cnn2ncc(-c3ccnc(N4CCC45COC5)n3)c2c1 | binding |  | 1 µM | 72%
O=C(NCCCN1CCOCC1)c1ccc(Nc2ncc(Cl)c(-c3ccc(Cl)s3)n2)cc1 | binding | competition with immobilised ligand | 1 µM | 77%
CC1=C(C#N)C(c2ccc3c(c2)c(NC(=O)c2ccccc2C)nn3C)C(C#N)=C(C)N1 | cell-free assay | competition with immobilised ligand | 1 µM | 92%
O=C(c1ccc(Nc2ncc(Cl)c(-c3cc4ccccc4s3)n2)cc1)N1CCC(N2CCCC2)CC1 | binding | competition with immobilised ligand | 1 µM | 62%
c1cncc(-c2cccc(Nc3nccc(NC4CCCCC4)n3)c2)c1 | binding | competition with immobilised ligand | 10 µM | 47%
O=C(N1CCS(=O)(=O)CC1)N1C[C@H](c2ccc(OC(F)(F)F)cc2)C[C@H](c2nc(C3CC3)no2)C1 | cell-free assay | competition with immobilised ligand | 1 µM | 100%
F[C@@H]1CCN(c2nccc(-c3cnn4ncccc34)n2)C1 | binding |  | 1 µM | 100%
Nc1ncc2c(n1)-c1c([nH]c3ccc(C#CC4CC4)cc13)CCCC2 | binding | competition with immobilised ligand | 1 µM | 85%
N#Cc1ccc(Nc2ccc3[nH]c(=O)[nH]c3c2)c(Cl)c1 | cell-free assay | competition with immobilised ligand | 1 µM | 100%
COc1ncc2cc3ccccc3nc2c1C#N | cell-free assay | competition with immobilised ligand | 5 µM | 100%
CN(c1nccc(-c2cnn3ncccc23)n1)C1CC1 | binding |  | 1 µM | 100%
O=C(O)[C@H]1[C@H](Cn2nnc3ccccc3c2=O)CC[C@@H]1C(=O)c1ccc(OCCC2CCOCC2)cc1 | cell-free assay | competition with immobilised ligand | 1 µM | 100%
Cc1cnn2ncc(-c3ccnc(N(C)C)n3)c2c1 | binding |  | 1 µM | 100%
O=C(NCC1CCOCC1)c1n[nH]cc1NC(=O)c1c(F)cccc1F | binding | competition with immobilised ligand | 1 µM | 66%
C[C@@H](c1ccc(-n2cnc3c(N)ncnc32)cc1)N1CCc2nn(C)c(Cc3ccccc3)c2C1=O | binding | competition with immobilised ligand | 0.1 µM | 85%
CN(C)c1nccc(-c2cnn3ncccc23)n1 | binding |  | 1 µM | 100%
c1ccc(N2CCN(Cc3nc4ccccc4[nH]3)CC2)nc1 | binding | competition with immobilised ligand | 1 µM | 100%
C[C@H]1CCN(c2nccc(-c3cnn4ncccc34)n2)C1 | binding |  | 1 µM | 83%
O=C(c1ccc(Nc2ncc(Cl)c(-c3ccc(Cl)s3)n2)cc1)N1CCC(N2CCCC2)CC1 | binding | competition with immobilised ligand | 1 µM | 61%
